Results published in ChEMBL document CHEMBL2021810, “Synthesis, anticancer activities, and cellular uptake studies of lipophilic derivatives of doxorubicin succinate” (J Med Chem, 2012).
Calls of active or inactive are those of the source. The rule behind the calls is not given here.

Legend:
[1] = target: DNA topoisomerase 2-alpha (Homo sapiens) (UniProt P11388); assay: Inhibition of topoisomerase 2-mediated KDNA decatenation at 25 uM after 30 mins by gel electrophoretic analysis
Procedure, shortened: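 Eukaryotic Topo II decatenation of kDNA (0.1 μg) in Tris-HCl 50 mM pH 8.0, NaCl 150 mM, MgCl2 10 mM, DTT 0.5 mM, ATP 2 mM with compound at 1–25 μM final, 30 min at 37 °C; stopped with sarkosyl buffer; products resolved on 1% agarose with ethidium bromide.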

CCRF-CEM [2] = assay: Inhibition of cell proliferation of human CCRF-CEM cells after 96 hrs by CellTiter assay; format: functional, cell-based
MDA-MB-468 [3] = assay: Inhibition of cell proliferation of human MDA-MB-468 cells at 1 uM after 120 hrs by CellTiter assay; format: functional; settings: MDA-MB-468, 120 h
[4] = Drug uptake in doxorubicin-resistant human SKOV3 cell nucleus at 5 uM after 1 hr by confocal microscopic analysis; format: ADME, cell-based; settings: sk-ov-3, 1 h
Procedure, shortened: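 Coverslip-grown SK-OV-3 cells (seeded overnight, EMEM) treated with 5 μM compound in opti-MEM for 1 h at 37 °C, PBS-washed three times, mounted and imaged by laser scanning confocal microscopy using rhodamine and phase contrast channels for Dox fluorescence.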

[5] = Cellular uptake in doxorubicin-resistant human SKOV3 cells at 5 uM incubated for 1 hr followed by incubation with fresh media for 24 hrs measured by confocal microscopic analysis; format: ADME, cell-based, Cytoplasm; settings: sk-ov-3, 1 h
Procedure, shortened: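 SK-OV-3 cells seeded overnight on coverslips in EMEM, exposed to 5 μM compound in opti-MEM for 1 h at 37 °C, washed, then kept in fresh serum-containing medium 24 h; PBS-washed and imaged by laser scanning confocal microscopy, rhodamine and phase contrast channels.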

SK-OV-3 [6] = assay: Cytotoxicity against human SKOV3 cells at 10 uM incubated for 2 hrs followed by incubation in compound-free medium for 72 hrs by MTT assay; format: functional
Procedure, shortened: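 SK-OV-3 cells plated overnight at 5000 cells/well; exposed to compound (up to 10 μM), then medium replaced with drug-free medium for 72 h; MTT added 2 h, formazan read at 490 nm; % cytotoxicity = (OD untreated − OD treated)/OD untreated × 100.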

SK-OV-3 [7] = assay: Cytotoxicity against human SKOV3 cells after 48 hrs; format: functional, cell-based; settings: SK-OV-3, 48 h
[8] = target: DNA topoisomerase 2-alpha (Homo sapiens) (UniProt P11388); settings: 5 uM
CCRF-CEM [9] = assay: Inhibition of cell proliferation of human CCRF-CEM cells at 1 uM after 96 to 120 hrs by CellTiter assay; format: functional
HT-29 [10] = assay: Inhibition of cell proliferation of human HT-29 cells at 1 uM after 96 to 120 hrs by CellTiter assay; format: functional
MDA-MB-468 [11] = assay: Inhibition of cell proliferation of human MDA-MB-468 cells at 1 uM after 96 to 120 hrs by CellTiter assay; format: functional
MDA-MB-361 [12] = assay: Inhibition of cell proliferation of human MDA-MB-361 cells at 1 uM after 96 to 120 hrs by CellTiter assay; format: functional
SK-OV-3 [13] = assay: Inhibition of cell proliferation of human SKOV3 cells at 1 uM after 96 to 120 hrs by CellTiter assay; format: functional
CCRF-CEM [14] = assay: Inhibition of cell proliferation of human CCRF-CEM cells at 1 uM by CellTiter assay; format: functional, cell-based; settings: TDE = time-dependent effect
HT-29 [15] = assay: Inhibition of cell proliferation of human HT-29 cells at 1 uM by CellTiter assay; format: functional, cell-based; settings: TDE = time-dependent effect
MDA-MB-468 [16] = assay: Inhibition of cell proliferation of human MDA-MB-468 cells at 1 uM by CellTiter assay; format: functional, cell-based; settings: TDE = time-dependent effect
MDA-MB-361 [17] = assay: Inhibition of cell proliferation of human MDA-MB-361 cells at 1 uM by CellTiter assay; format: functional, cell-based; settings: TDE = time-dependent effect
SK-OV-3 [18] = assay: Inhibition of cell proliferation of human SKOV3 cells at 1 uM by CellTiter assay; format: functional, cell-based; settings: TDE = time-dependent effect
CCRF-CEM [19] = assay: Growth inhibition of human CCRF-CEM cells at 1 uM after 96 hrs by CellTiter assay; format: functional, cell-based
HT-29 [20] = assay: Growth inhibition of human HT-29 cells at 1 uM after 96 hrs by CellTiter assay; format: functional, cell-based
MDA-MB-468 [21] = assay: Growth inhibition of human MDA-MB-468 cells at 1 uM after 96 hrs by CellTiter assay; format: functional, cell-based
MDA-MB-361 [22] = assay: Growth inhibition of human MDA-MB-361 cells at 1 uM after 96 hrs by CellTiter assay; format: functional, cell-based
SK-OV-3 [23] = assay: Growth inhibition of human SKOV3 cells at 1 uM after 96 hrs by CellTiter assay; format: functional, cell-based

Chain of DNA topoisomerase 2-alpha (Homo sapiens) (P11388 whole entry): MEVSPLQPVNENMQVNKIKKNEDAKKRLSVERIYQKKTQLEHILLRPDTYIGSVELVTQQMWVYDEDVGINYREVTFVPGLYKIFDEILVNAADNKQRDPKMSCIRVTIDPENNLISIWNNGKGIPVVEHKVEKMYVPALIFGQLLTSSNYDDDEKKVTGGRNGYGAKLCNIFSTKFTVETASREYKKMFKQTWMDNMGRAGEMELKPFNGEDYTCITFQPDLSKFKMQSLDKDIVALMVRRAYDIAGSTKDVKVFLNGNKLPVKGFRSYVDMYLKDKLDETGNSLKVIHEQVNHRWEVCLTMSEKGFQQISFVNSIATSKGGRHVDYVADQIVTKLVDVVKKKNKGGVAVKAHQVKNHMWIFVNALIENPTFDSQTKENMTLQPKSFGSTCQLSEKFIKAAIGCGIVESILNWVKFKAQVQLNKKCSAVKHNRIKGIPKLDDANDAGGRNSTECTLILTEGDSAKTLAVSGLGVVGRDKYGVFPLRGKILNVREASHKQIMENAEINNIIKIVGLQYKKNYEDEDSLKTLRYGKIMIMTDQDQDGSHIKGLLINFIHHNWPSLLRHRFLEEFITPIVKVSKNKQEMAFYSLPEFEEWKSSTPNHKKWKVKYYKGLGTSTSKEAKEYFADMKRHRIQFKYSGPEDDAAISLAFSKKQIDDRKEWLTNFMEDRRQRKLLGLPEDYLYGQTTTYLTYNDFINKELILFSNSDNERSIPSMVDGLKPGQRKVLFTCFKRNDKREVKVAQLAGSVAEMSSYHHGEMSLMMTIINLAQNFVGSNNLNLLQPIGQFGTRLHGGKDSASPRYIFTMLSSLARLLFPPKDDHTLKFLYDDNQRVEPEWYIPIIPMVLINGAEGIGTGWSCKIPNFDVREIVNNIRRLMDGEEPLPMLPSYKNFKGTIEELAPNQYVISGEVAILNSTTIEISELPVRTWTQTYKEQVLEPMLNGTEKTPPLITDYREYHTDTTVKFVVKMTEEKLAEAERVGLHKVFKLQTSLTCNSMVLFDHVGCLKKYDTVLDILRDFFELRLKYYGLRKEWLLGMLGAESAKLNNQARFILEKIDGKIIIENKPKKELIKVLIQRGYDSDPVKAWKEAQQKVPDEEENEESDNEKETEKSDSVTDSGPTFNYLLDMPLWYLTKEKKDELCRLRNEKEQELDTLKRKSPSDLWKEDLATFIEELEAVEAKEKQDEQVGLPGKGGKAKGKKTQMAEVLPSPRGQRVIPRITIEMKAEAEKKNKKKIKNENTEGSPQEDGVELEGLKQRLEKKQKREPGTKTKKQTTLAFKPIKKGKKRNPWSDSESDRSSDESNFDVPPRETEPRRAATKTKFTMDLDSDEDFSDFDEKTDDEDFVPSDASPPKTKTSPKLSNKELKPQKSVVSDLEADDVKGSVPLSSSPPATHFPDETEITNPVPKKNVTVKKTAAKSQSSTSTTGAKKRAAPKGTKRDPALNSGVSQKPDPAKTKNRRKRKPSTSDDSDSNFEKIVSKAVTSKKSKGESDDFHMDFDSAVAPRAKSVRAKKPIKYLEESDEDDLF

IC50 (CCRF-CEM [2]) [nM]	SMILES	inhibition at 1 µM (CCRF-CEM [9]) [%]	inhibition at 1 µM (HT-29 [10]) [%]	inhibition at 1 µM (MDA-MB-468 [11]) [%]	inhibition at 1 µM (MDA-MB-361 [12]) [%]	inhibition at 1 µM (SK-OV-3 [13]) [%]	inhibition (CCRF-CEM [14])	inhibition (HT-29 [15])	inhibition (MDA-MB-468 [16])	inhibition (MDA-MB-361 [17])	inhibition (SK-OV-3 [18])	growth inhibition (GI) (CCRF-CEM [19])	growth inhibition (GI) (HT-29 [20])	growth inhibition (GI) (MDA-MB-468 [21])	growth inhibition (GI) (MDA-MB-361 [22])	growth inhibition (GI) (SK-OV-3 [23])	also measured
	CCCCCCCCCCCCCCCC(=O)N[C@H]1C[C@H](O[C@H]2C[C@](O)(C(=O)CO)Cc3c(O)c4c(c(O)c32)C(=O)c2c(OC)cccc2C4=O)O[C@@H](C)[C@H]1O																inhibition [1]: inactive
45	COc1cccc2c1C(=O)c1c(O)c3c(c(O)c1C2=O)C[C@@](O)(C(=O)CO)C[C@@H]3O[C@H]1C[C@H](N)[C@H](O)[C@H](C)O1 [DOXORUBICIN]																inhibition at 1 µM (MDA-MB-468 [3]): 69.1%; Drug uptake [4]: Active; Drug uptake [5]: Not Active; Activity (SK-OV-3 [6]): 51.5%; IC50 (SK-OV-3 [7]): 5000 nM; inhibition [8]: Active
75	CCCCCCCCCCCCNC(=O)CCC(=O)OCC(=O)[C@]1(O)Cc2c(O)c3c(c(O)c2[C@@H](O[C@H]2C[C@H](N)[C@H](O)[C@H](C)O2)C1)C(=O)c1c(OC)cccc1C3=O	69	60	49	66	54	tde	tde	tde	tde	tde	Active	Active	Active	Active	Active	
75	CCCCCCCCCCCCCCCCNC(=O)CCC(=O)OCC(=O)[C@]1(O)Cc2c(O)c3c(c(O)c2[C@@H](O[C@H]2C[C@H](N)[C@H](O)[C@H](C)O2)C1)C(=O)c1c(OC)cccc1C3=O	69	60	49	66	54	tde	tde	tde	tde	tde	Active	Active	Active	Active	Active	
